Hit rate of the full screen: of about 310,000 compounds, about 2,800 (0.9%) were called active.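 How the source made its calls: active means B-score of the integrated calcium signal more than 4 SD below the library mean, with starting fluorescence not abnormally high; inactive means the rest.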 The sample as a whole holds a higher share of actives than the screen did.

This assay is described as follows: RGS4 potentiators or activators, primary screen, cell-based, HEK293 M3R inducible RGS4, calcium flux (AID 463111).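 On B-score: negative B-score means reduced calcium response which marks RGS4 activation or potentiation.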 Particulars: HEK293 M3R/inducible RGS4, carbachol calcium flux Fluo4, at 10 µM; hits give low values. The essentials:
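Also added: carbachol at ECmax as muscarinic agonist stimulus; Assay system: HEK293 cells with stable M3R and inducible RGS4; Timing: overnight RGS4 induction, 30 min dye load 37 °C, 20 min compound RT; Measured by: Fluo4-AM (2 µM) calcium-flux fluorescence, kinetic read.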
A general note: Calcium flux is commonly read through the fluorescence of an indicator in the cells.
For the molecule `O=C(NCc1ccco1)/C(=C/c1cccc([N+](=O)[O-])c1)NC(=O)c1ccco1`, the B-score result is “inactive”.

On to `Cc1cccc(-c2nc3ccc(C(=O)NCCN4CCN(C)CC4)cc3nc2-c2cccc(C)c2)c1`, for which the B-score was -8.03 (active).

As to `Nc1nnc(SCC(=O)NC2CCCc3ccccc32)s1` (stereo unspecified), the B-score result was “inactive”.

As for `Cc1ccc(-c2nn(-c3ccccc3)cc2C(=O)NCCCN2CCCC2=O)cc1`, the B-score result is “inactive”.

For the molecule `O=C1c2ccccc2C(=O)c2c1cccc2N1CCN(C/C=C/c2ccccc2)CC1`, the B-score result is “inactive”.

On to `Cc1cc2oc(=O)cc(CN(C)Cc3ccc(OC(F)F)cc3)c2cc1Cl`, for which the B-score was -7.56 (active).

In the case of `CCOC(=O)C1=C(NC(=S)NC(=O)c2ccccc2)c2ccccc2CC1(C)C`, the B-score is -9.14 (active).

With `Cc1ccc(NS(=O)(=O)c2c(C)[nH]c(C)c2C(=O)N2CCCCC2)c(C)c1`, the B-score result was “inactive”.

For the molecule `COc1ccc(NC(=O)CCS(=O)(=O)c2cc3c(cc2Cl)NC(=O)CO3)cc1OC`, the B-score entry is “inactive”.

As for `O=C(NC1(C(F)(F)F)NC(=O)N(Cc2cccnc2)C1=O)c1ccccc1Cl` (stereo unspecified), the B-score entry is “inactive”.

With `O=C(NCc1ccccc1)[C@H]1C[C@@H]1[C@H](NP(=O)(c1ccccc1)c1ccccc1)c1ccccc1`, the B-score result is “inactive”.

`CCCCCCCCCCOC(=O)Cn1c(COc2cccc(OC)c2)[n+](C)c2ccccc21`: the B-score result was “inactive”.

For `Cc1ccc(Cl)c(OCC(=O)NN2CCN(C)CC2)c1`, the B-score result was “inactive”.

For the molecule `Cc1ccc(C(=O)NCCN2CCOCC2)cc1C`, the B-score entry was “inactive”.

Consider `COn1c(-c2ccc(Cl)cc2Cl)nc2ncccc21`, for which the B-score result is “inactive”.

Regarding `CN(C)CCCN1C(=O)CSC1c1ccc([N+](=O)[O-])cc1` (stereo unspecified), the B-score entry is “inactive”.

Turning to `COc1ccc(C2c3ccc(O)cc3Oc3ncn(CCCO)c(=N)c32)cc1OC` (stereo unspecified), the B-score entry was “inactive”.

As to `Cc1nn(C)cc1N1C(=O)c2cccc3c(N)ccc(c23)C1=O`, the B-score was -8.92 (active).

For `Cc1cc2oc(=O)cc(CN3CCN(Cc4ccccc4)CC3)c2cc1C`, the B-score entry is “inactive”.

For the molecule `Cc1ccc(CNC(=O)Cn2cnc(S(=O)(=O)N3CCCCC3)c2)o1`, the B-score result was “inactive”.

Turning to `CCC(NC(=O)c1ccccc1NC(=O)c1ccccc1)C(=O)NNC(=O)CSc1nc2ccccc2o1` (stereo unspecified), the B-score entry is “inactive”.

Take `CN(C)CCOc1ccc(Cl)cc1C(C)(C)C`: the B-score was -7.65 (active).

On to `CCOc1ccc(NC(=O)C(C)N2C(=O)c3ccccc3C2=O)cc1` (stereo unspecified), for which the B-score result was “inactive”.

As to `O=C1NCC(=O)N(Cc2ccccc2)/C1=C/c1ccccc1`, the B-score entry is “inactive”.

`COc1ccccc1-c1cnn2c(N3CCOCC3)cc(C)nc12`: the B-score entry is “inactive”.

With `C/C=C(\C)C(=O)N1CC2(CC(c3cccc(NC(=O)CCCCC)c3)=NO2)C[C@@H]1C(N)=O` (stereo partly specified), the B-score entry is “inactive”.

With `Cc1ccc(NC(=O)COc2coc(CN3CCc4ccccc4C3)cc2=O)cc1Cl`, the B-score entry is “inactive”.

For `O=C(Cc1ccccc1)NNC1CC(=O)N(c2ccc(Br)cc2)C1=O` (stereo unspecified), the B-score result is “inactive”.

For the molecule `COc1ccc(Cl)cc1NS(=O)(=O)c1cccc(C(=O)NCC2CCCO2)c1` (stereo unspecified), the B-score entry is “inactive”.

Turning to `O=[N+]([O-])c1cc([N+](=O)[O-])c(Oc2cc(F)cc(F)c2F)cc1NN1CCCCC1`, the B-score was -7.39 (active).

In the case of `Cc1ccc(OCCOc2cccc(/C=N/NC(N)=O)c2)cc1`, the B-score result was “inactive”.

With `NS(=O)(=O)c1ccc(CCNS(=O)(=O)c2cccc3cccnc23)cc1`, the B-score result was “inactive”.

Regarding `CN(C)c1ccc(/C=C2\NC(=S)N(Cc3ccccc3)C2=O)cc1`, the B-score was -12 (active).

For `Oc1oc(-c2ccccc2Br)nc1/C=N/c1ccccn1`, the B-score entry was “inactive”.

With `CCOc1ccc(N(C)S(=O)(=O)c2cnc[nH]2)cc1`, the B-score entry is “inactive”.

Turning to `COc1cc(CN2CCCC(C(=O)c3ccc(SC)cc3)C2)cc(Cl)c1O` (stereo unspecified), the B-score entry is “inactive”.

Consider `CCCOc1ccc(C(=O)CCC(=O)OC(C)C(=O)Nc2ccc(NC(C)=O)cc2)cc1` (stereo unspecified), for which the B-score entry was “inactive”.

On to `Cc1ccc(S(=O)(=O)NCc2csc(C)n2)c(C)c1`, for which the B-score result is “inactive”.

As for `CCOC(=O)C1C(c2ccc(Cl)cc2)NC(=S)NC1(O)C(F)(F)F` (stereo unspecified), the B-score entry is “inactive”.

As to `COc1ccccc1Oc1ccc(S(=O)(=O)Nc2cccnc2)cc1`, the B-score result is “inactive”.

In the case of `Cc1ccccc1-c1nc(CS(=O)(=O)CC(=O)N2CCc3ccccc3C2)c(C)o1`, the B-score result is “inactive”.

As for `CCOC(=O)N1CCN(C(=O)c2nn(-c3ccc(C)cc3)c(=O)c3c2c2ccccc2n3C)CC1`, the B-score result was “inactive”.

For the molecule `CC(C)CCn1c(CN(C)Cc2ccccc2)nc2c1c(=O)n(C)c(=O)n2C`, the B-score entry is “inactive”.

For `Cc1ccccc1C(=O)NC(=S)NC1CC1`, the B-score result was “inactive”.

For the molecule `Cc1ccc(CN(C)Cc2cc(=O)oc3cc(C)c(Cl)cc23)cc1`, the B-score entry was “inactive”.

For the molecule `Cc1ccc(SCC(=O)c2cc(C)c(OC(=S)N(C)C)c(C)c2)cc1`, the B-score was -8.33 (active).

For the molecule `CCC1CCCCN1CCCNC(=O)Cn1nc(-c2ccccc2)ccc1=O` (stereo unspecified), the B-score result is “inactive”.

For the molecule `Cc1cc(C)cc(C(=O)N(CCc2ccccc2)C2=CC3CCC(C2)N3C)c1` (stereo unspecified), the B-score result is “inactive”.

With `O=C(Cn1c(N2CCN(C/C=C/c3ccccc3)CC2)nc2ccccc21)c1ccccc1`, the B-score was -8 (active).

On to `c1ccc2c(c1)CSc1sccc1C2=C1CCNCC1`, for which the B-score is -7.49 (active).

In the case of `COc1cccc(C(=O)N2CCCC(CCC(=O)NCc3ccc(F)c(F)c3)C2)c1` (stereo unspecified), the B-score result was “inactive”.

`Cn1c(N)c(C(=O)COC(=O)c2cnc(Cl)c(Cl)c2)c(=O)n(C)c1=O`: the B-score entry was “inactive”.

Turning to `CCC(CC)COC(=O)C1=C(C)NC(=O)NC1c1ccc([N+](=O)[O-])cc1` (stereo unspecified), the B-score result is “inactive”.

For the molecule `OC1CCCN(c2ncnc3c2nnn3Cc2c(F)cccc2Cl)C1` (stereo unspecified), the B-score result is “inactive”.

For `CCOc1ccc(N(C)Cc2cc(=O)oc3ccc(OC)cc23)cc1`, the B-score entry is “inactive”.

Turning to `CCc1cccc(C)c1NS(=O)(=O)c1c(C)nc2sccn2c1=O`, the B-score entry is “inactive”.

In the case of `CCCNC(=O)CCn1nc(-c2ccccc2)c2ccccc2c1=O`, the B-score entry was “inactive”.

Consider `CCOc1ccc(NC(=O)COc2ccc(S(=O)(=O)N3CCCC3)cc2)cc1`, for which the B-score entry was “inactive”.

In the case of `COC(=O)c1ccccc1NC(=O)CSc1nnnn1C`, the B-score entry was “inactive”.

Regarding `CC(=O)Nc1ccc(/C(C)=N/NC(=O)CN(c2ccccc2Br)S(C)(=O)=O)cc1`, the B-score result was “inactive”.

`COc1cccc2sc(N(CCCN(C)C)C(=O)C(c3ccccc3)c3ccccc3)nc12`: the B-score result was “inactive”.

For the molecule `CC(CCc1ccccc1)NC(=O)COC(=O)c1ccc(F)cc1` (stereo unspecified), the B-score entry is “inactive”.

Turning to `O=S(=O)(c1ccc(Br)cc1)N1CCC(c2nc3ccccc3[nH]2)CC1`, the B-score result is “inactive”.

On to `CCCOc1ccc(C(=O)C(CCC(CNCC)C(=O)c2ccc(OCCC)cc2)CNCC)cc1` (stereo unspecified), for which the B-score was -8.07 (active).

`Cc1cc(C)cc(OCC(=O)O/N=C(\N)Cc2ccc([N+](=O)[O-])cc2)c1`: the B-score was -7.82 (active).

On to `CN(CC1CCCO1)S(=O)(=O)c1ccc(C(=O)Nc2ccc([N+](=O)[O-])cc2)cc1` (stereo unspecified), for which the B-score result was “inactive”.

On to `O=c1[nH]cccc1-c1nc2ccccc2n1Cc1ccc(Cl)cc1`, for which the B-score result is “inactive”.

In the case of `COc1ccc(NC(=O)CN(C)C(=O)c2cc(-c3ccc(C)o3)nc3ccccc23)cc1`, the B-score result was “inactive”.

For the molecule `CCc1ccc(N2CC(O)=C(c3nc4ccccc4c(=O)[nH]3)C2=N)cc1`, the B-score entry is “inactive”.

With `COc1ccc(-c2cc(C(=O)N(C)Cc3ccc(OC)c(OC)c3OC)c3ccccc3n2)cc1OC`, the B-score was -8.8 (active).

Regarding `CCn1ncc(CNC(=O)C2(C)CC2(Br)Br)c1C` (stereo unspecified), the B-score result is “inactive”.

For `Cc1cc(C)cc(C(=O)N2CCN=C2SCc2ccc([N+](=O)[O-])cc2)c1`, the B-score was -8.97 (active).

For `COc1cccc(NC(=O)Cn2cnc3sc(C)c(S(=O)(=O)N4CCN(C)CC4)c3c2=O)c1`, the B-score result was “inactive”.

Consider `CNC(=O)COC(=O)c1cc(-c2ccc(OC)cc2)nc2ccccc12`, for which the B-score result is “inactive”.

As for `CNS(=O)(=O)c1cccc(C(=O)NCC2CCCCC2)c1`, the B-score entry is “inactive”.

Regarding `CC(C)c1ccc(OCC(O)Cn2cnc3ccccc32)cc1` (stereo unspecified), the B-score result is “inactive”.

In the case of `O=C(Cc1ccc(F)cc1)N1CCN=C1SCc1cccc([N+](=O)[O-])c1`, the B-score result is “inactive”.

In the case of `O=C(NCCCO)c1cc2c([nH]c3ccccc32)c(-c2ccc(F)cc2)n1`, the B-score entry is “inactive”.

Turning to `Cc1ccc(OCCCn2c(=O)oc3ccccc32)cc1`, the B-score result was “inactive”.

Take `CN1CCN(CCCNC(=O)c2ccc(/C=C3\Oc4ccccc4N(Cc4ccc(Cl)cc4)C3=O)cc2)CC1`: the B-score is -7.39 (active).

For the molecule `CC(C)(C)n1ncc2c(=O)n(Cc3ccc(Cl)cc3)cnc21`, the B-score result is “inactive”.

As to `COc1ccc(-c2cc(C(=O)N(C)CC(=O)Nc3ccccc3Cl)c3ccccc3n2)cc1OC`, the B-score entry is “inactive”.

On to `O=C(N/N=C/c1ccc(O)c(O)c1)C1c2ccccc2Oc2ccccc21`, for which the B-score entry is “inactive”.

Consider `COc1cc(/C=C(\C#N)c2nc3ccccc3[nH]2)ccc1O`, for which the B-score was -8.51 (active).

`CCC1=Nc2cc(C(=O)NCCN3CCCC3)ccc2Sc2ccc(C)cc21`: the B-score result was “inactive”.

Turning to `CCC1C=C(c2ccccc2)C=CN=C1N(CC)CC` (stereo unspecified), the B-score is -10.2 (active).

`CCOC(=O)c1csc(NC(=O)c2ccc(S(=O)(=O)N3CCCC3)cc2)n1`: the B-score entry was “inactive”.

In the case of `O=C(Oc1ccc([N+](=O)[O-])cc1)c1ccc(Cl)c(S(=O)(=O)N2CCCCC2)c1`, the B-score entry is “inactive”.

Take `CC1=CCC2C(=O)N(c3cccc(C(=O)NC(C)c4ccccc4)c3)C(=O)C2C1` (stereo unspecified): the B-score result is “inactive”.

In the case of `Cc1cnc(C(=O)N2CCCC(N3CCN(c4ccccc4F)CC3)C2)cn1` (stereo unspecified), the B-score entry was “inactive”.

As for `C=CCNC(=O)COC(=O)CNC(=O)c1cc(Cl)cc([N+](=O)[O-])c1`, the B-score result is “inactive”.

Take `Nc1nc(NC(=O)/C=C/c2ccc(F)cc2)nn1-c1ccccc1`: the B-score result is “inactive”.

`N#Cc1ccc(/C=C2\CCn3c2nc2cc(C(=O)O)ccc2c3=O)cc1`: the B-score result was “inactive”.

Take `COc1ccc(C(=O)Nc2ccc(C(=O)NCC3CCCO3)cc2)c(OC)c1OC` (stereo unspecified): the B-score result was “inactive”.

Consider `CCN(Cc1ccncc1)C(=O)CCc1ccccc1`, for which the B-score result was “inactive”.

Consider `c1ccc(-c2ccccc2OCCN2CCCCC2)cc1`, for which the B-score entry is “inactive”.

`CCOc1ccc(CNC(=O)C2CCC(=O)N2C2CCCC2)cc1OC` (stereo unspecified): the B-score entry is “inactive”.

Consider `Cc1oc2c(F)c(F)c(F)c(F)c2c1S(=O)(=O)Nc1cccc(C(F)(F)F)c1`, for which the B-score was -9.29 (active).

In the case of `CCCC(=O)NC(Nc1ccccc1OC)C(Cl)(Cl)Cl` (stereo unspecified), the B-score entry was “inactive”.

On to `OCCC1CN(Cc2ccc3nsnc3c2)CCN1C1CCCC1` (stereo unspecified), for which the B-score was -8.81 (active).

Take `CCc1ccc(C(=O)NC(=S)Nc2ccccc2N2CCOCC2)cc1`: the B-score entry is “inactive”.

The values are drawn from PubChem BioAssay AID463111 (Johns Hopkins Ion Channel Center, 2010).
